This is an account of results in ChEMBL document CHEMBL1938299, “Quinolinone-based agonists of S1P₁: use of a N-scan SAR strategy to optimize in vitro and in vivo activity” (Bioorg Med Chem Lett, 2012).

Each structure is given as a SMILES string. In brackets after ≈: the same amount, converted by molar mass.

Data set [1] has as its target T1, Sphingosine 1-phosphate receptor 1 (Homo sapiens, UniProt P21453). The experiment in a line: Agonist activity at human S1P1 receptor expressed in human U2OS cells co-expressing eGFP assessed as receptor internalization into cytoplasm using Hoechst dye staining. Type of data set: functional, cell-based.
Data set [2] concerns the target T2, Sphingosine 1-phosphate receptor 3 (Homo sapiens, UniProt Q99500). The experiment in a line: Agonist activity at human S1P3 receptor expressed in CHO-K1 cells co-expressing Gq/i5 G-protein assessed as calcium mobilization by FLIPR assay. Type of data set: functional, cell-based. On the technique in general: A change in cytosolic calcium serves as a functional read-out for many receptors and channels.

Data set [3] is described as follows: Efflux ratio of permeability in pig LLC-PK1 cells. It is filed as ADME, cell-based, Sus scrofa. Put shortly:
(§1)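 LLC-PK1 porcine proximal tubule cell monolayers; apparent permeability (Papp) of test compound through the cells measured, along with efflux ratio.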

A short description of data set [4]: Solubility of the compound in simulated intestinal fluid at pH 7.4. Type of data set: physicochemical. Put shortly:
(§2)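 Compound solubility measured separately in 0.010 M aqueous HCl, in PBS at pH 7.4, and in simulated intestinal fluid.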

Data set [5] is described as follows: Solubility of the compound in 0.010 M aqueous hydrogen chloride at pH 7.4. Type of data set: physicochemical. The note with it: in the assay text read “hydrogen chloride” for “hydrogen chloride at pH 7.4”. Put shortly: as §2
Data set [6] has as its target T1, Sphingosine 1-phosphate receptor 1. The experiment in a line: Agonist activity at human S1P1 receptor expressed in human U2OS cells co-expressing eGFP assessed as receptor internalization into cytoplasm using Hoechst dye staining relative to 1-(4-(6-benzylbenzofuran-2-yl)-3- fluorobenzyl)azetidine-3-carboxylic acid. It is filed as functional, cell-based.
A short description of data set [7]: Solubility of the compound in phosphate-buffered saline at pH 7.4. It is filed as physicochemical. Put shortly:
as §2

Data set [8] in a line: Apparent permeability of the compound in pig LLC-PK1 cells. It is filed as ADME, cell-based, Sus scrofa. Put shortly: as §1
Data set [9] can be described thus: Intrinsic clearance in rat liver microsomes assessed per mg of protein after 30 mins. It is filed as ADME, Microsome. The note with it: read-out: CLH. Put shortly: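 Test compound incubated with rat liver microsomes for 30 min. Percent turnover measured and used to estimate intrinsic clearance.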
(Microsomes from liver hold many membrane-bound enzymes, among them those of drug oxidation.)

The target of data set [10] is T2, Sphingosine 1-phosphate receptor 3. Nature of the data set: Agonist activity at human S1P3 receptor expressed in CHO-K1 cells co-expressing Gq/i5 G-protein assessed as calcium mobilization by FLIPR assay relative to S1P. It is filed as functional, cell-based. In a few lines:
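Ca2+ mobilization in CHO-K1 cells expressing hS1P3 and a chimeric Gq/i5 G-protein. Efficacy expressed as % relative to S1P; compounds not reaching >10% of control activity reported as greater than the highest concentration tested.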

A further data set has as its system Rattus norvegicus. Nature of the data set: Immunosuppressive activity in Lewis rat assessed as reduction in circulating peripheral lymphocyte count at 1 mg/kg, po after 24 hrs relative to control. Type of data set: functional. Details: scale not given: the % may be the effect or the level left. In a few lines:
(§3)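 Female Lewis rats (N = 5/group) given a single oral dose (0.30, 1.0 or 3.0 mg/kg) in 20% Captisol or HPBCD, 1% HPMC, 1% Pluronic F68, pH 2.0 with MSA. At 24 h, blood lymphocytes were counted as percent of vehicle control and total plasma compound measured. Significance by ANOVA/Dunnett's test versus vehicle.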

Data set [11] is described as follows: Plasma concentration in Lewis rat at 1 mg/kg, po after 24 hrs. It is filed as ADME, organism-based. More on the design: dose 1 mg/kg, route oral. Put shortly:
as §3

T2 sequence (Q99500 whole entry): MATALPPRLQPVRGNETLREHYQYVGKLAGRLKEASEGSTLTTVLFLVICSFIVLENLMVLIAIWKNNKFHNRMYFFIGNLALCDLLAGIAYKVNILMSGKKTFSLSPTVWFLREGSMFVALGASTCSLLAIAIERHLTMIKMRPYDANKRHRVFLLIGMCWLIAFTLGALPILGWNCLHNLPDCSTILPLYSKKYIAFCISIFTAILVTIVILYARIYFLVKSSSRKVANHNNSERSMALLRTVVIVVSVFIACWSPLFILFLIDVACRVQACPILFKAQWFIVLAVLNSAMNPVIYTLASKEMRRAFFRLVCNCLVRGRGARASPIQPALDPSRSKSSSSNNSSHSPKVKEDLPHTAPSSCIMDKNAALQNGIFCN
T1 sequence (P21453 whole entry): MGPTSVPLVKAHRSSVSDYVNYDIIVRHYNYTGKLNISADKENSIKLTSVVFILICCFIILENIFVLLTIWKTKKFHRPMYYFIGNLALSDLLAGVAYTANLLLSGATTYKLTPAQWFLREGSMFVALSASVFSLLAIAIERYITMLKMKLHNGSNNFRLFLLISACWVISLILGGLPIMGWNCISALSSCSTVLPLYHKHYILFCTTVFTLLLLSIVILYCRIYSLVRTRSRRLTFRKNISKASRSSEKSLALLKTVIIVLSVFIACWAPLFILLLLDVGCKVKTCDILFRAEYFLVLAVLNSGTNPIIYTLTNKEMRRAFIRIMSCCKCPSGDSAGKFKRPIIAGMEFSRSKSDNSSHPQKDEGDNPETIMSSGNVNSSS

Usually EC50 stands for the concentration at which the effect is half-maximal. What is called efflux ratio is a quotient of directional permeabilities that is used to spot active efflux. Usually solubility stands for how much of the substance goes into solution per volume. A word on the Papp: it is a coefficient for how fast a substance crosses the barrier. In the case of `Cn1cc(C(=O)Nc2ccc(-c3cccnc3)c(C(F)(F)F)c2)c(=O)c2ccccc21`, the EC50 was 310 nM in [1] and over 2500 nM in data set [2]. The efflux ratio in data set [3] stood at 1.6. In addition, the solubility in data set [4] was 6.7 µg/mL (≈ 15.8 µM); in data set [5], 23 µg/mL (≈ 54.3 µM); in [7] it was under 1 µg/mL. The Efficacy in data set [6] worked out at 110%. Also, in data set [8], the Papp came out at 18 ×10⁻⁶ cm/s. For the same compound, in data set [9], the microsomal CLint worked out at 18 µL/min/mg.
`Cn1cc(C(=O)Nc2ccc(-c3ccccc3)c(C(F)(F)F)c2)c(=O)c2ncccc21`: the results for the 50% effective concentration (EC50) in data set [1] and in data set [2] were 4100 nM and over 2500 nM, respectively. Also, in [3], the efflux ratio was 1.4. In addition, in data set [6], the Efficacy was found to be 86%. In addition, the apparent permeability coefficient (Papp) in data set [8] came out at 16 ×10⁻⁶ cm/s. Further, the microsomal CLint in data set [9] is under 14 µL/min/mg.
As to `CCCCCCCCc1ccc(CC[C@](N)(CO)COP(=O)(O)O)cc1`, in data set [10], the Efficacy worked out at 35%.
For `Cn1cc(C(=O)Nc2ccc(-c3ccccc3)c(C(F)(F)F)n2)c(=O)c2ccccc21`, the concentration for a half-maximal effect (EC50) in data set [1] is 42 nM; in data set [2] it was over 2500 nM. The solubility in data set [4] was 2.3 µg/mL (≈ 5.43 µM); in data set [5], under 1 µg/mL; in [7], under 1 µg/mL. Besides, the Efficacy in data set [6] stood at 120%. Besides, in the data set on Rattus norvegicus, the Activity was found to be 7%. The compound also gave a concentration at 24 h in data set [11] of 1.3 ng/mL. In data set [8], the apparent permeability coefficient (Papp) is under 1 ×10⁻⁶ cm/s. For the same compound, in data set [9], the microsomal CLint is under 14 µL/min/mg.
For `CCCCCCCCc1ccc(CCC(N)(CO)CO)cc1`, the Efficacy in [6] came out at 115%.
Turning to `Cn1nc(C(=O)Nc2ccc(-c3ccccc3)c(C(F)(F)F)c2)c(=O)c2ccccc21`, the 50% effective concentration (EC50) in data set [1] is 41 nM; in data set [2], over 2500 nM. Further, the efflux ratio in data set [3] amounted to 1.2. The solubility in [4] is 12 µg/mL (≈ 28.3 µM); in [5] it was under 1 µg/mL; in data set [7] it was 1.6 µg/mL (≈ 3.78 µM). Besides, the Efficacy in [6] was 130%. In addition, the Activity in the data set with Rattus norvegicus is 6%. The concentration at 24 h in data set [11] is 9.7 ng/mL. Further, the Papp in data set [8] is 2.3 ×10⁻⁶ cm/s. The microsomal CLint in data set [9] was under 14 µL/min/mg.
Take `Cn1cc(C(=O)Nc2ccc(-c3ccccn3)c(C(F)(F)F)c2)c(=O)c2cnccc21`: the 50% effective concentration (EC50) in data set [1] is 200 nM; in data set [2], over 2500 nM. For the same compound, in data set [3], the efflux ratio was found to be 1. Further, the values for the solubility in [4], in data set [5] and in data set [7] were 6.7 µg/mL (≈ 15.8 µM), 120 µg/mL (≈ 283 µM) and under 1 µg/mL, respectively. Besides, the Efficacy in data set [6] was 100%. For the same compound, the Activity with Rattus norvegicus is recorded as -32%. For the same compound, the concentration at 24 h in data set [11] stood at 150 ng/mL. Also, in data set [8], the apparent permeability (Papp) is 16 ×10⁻⁶ cm/s. Moreover, the microsomal CLint in [9] is 15 µL/min/mg.
For the compound `Cn1cc(C(=O)Nc2ccc(-c3ccccn3)c(C(F)(F)F)c2)c(=O)c2ccccc21`, the half-maximal effective concentration (EC50) is 60 nM in data set [1] and over 2500 nM in [2]. In addition, the efflux ratio in data set [3] was 0.8. Moreover, the solubility in [4] is 5.2 µg/mL (≈ 12.3 µM); in [5], 12 µg/mL (≈ 28.3 µM); in data set [7], under 1 µg/mL. For the same compound, in data set [6], the Efficacy was determined as 110%. Moreover, in the data set with Rattus norvegicus, the Activity is recorded as 25%. In addition, the concentration at 24 h in [11] stood at 5.1 ng/mL. The Papp in data set [8] worked out at 11 ×10⁻⁶ cm/s. For the same compound, the microsomal CLint in [9] was under 14 µL/min/mg.
For the compound `COc1ccncc1C(=O)NC(=O)Nc1ccc(-c2ccccc2)c(C(F)(F)F)c1`, in data set [2], the EC50 was over 25000 nM. Also, the solubility in [4] is 16 µg/mL (≈ 38.5 µM); in data set [5], 17 µg/mL (≈ 40.9 µM); in [7], 6.6 µg/mL (≈ 15.9 µM). For the same compound, the Activity in the data set on Rattus norvegicus is reported as -78%. Also, the concentration at 24 h in [11] came to 63 ng/mL. The apparent permeability coefficient (Papp) in data set [8] is 2.3 ×10⁻⁶ cm/s.
